Experimental data reported in ChEMBL document CHEMBL4138218, “Potent aromatase inhibitors and molecular mechanism of inhibitory action” (Eur J Med Chem, 2018).

What was measured:
Aromatase = target: T1, Aromatase (Homo sapiens, UniProt P11511); assay: Inhibition of human aromatase using androstenedione as substrate and NADPH preincubated for 24 hrs followed by substrate addition measured after 24 hrs by ELISA
T1 sequence (P11511 whole entry): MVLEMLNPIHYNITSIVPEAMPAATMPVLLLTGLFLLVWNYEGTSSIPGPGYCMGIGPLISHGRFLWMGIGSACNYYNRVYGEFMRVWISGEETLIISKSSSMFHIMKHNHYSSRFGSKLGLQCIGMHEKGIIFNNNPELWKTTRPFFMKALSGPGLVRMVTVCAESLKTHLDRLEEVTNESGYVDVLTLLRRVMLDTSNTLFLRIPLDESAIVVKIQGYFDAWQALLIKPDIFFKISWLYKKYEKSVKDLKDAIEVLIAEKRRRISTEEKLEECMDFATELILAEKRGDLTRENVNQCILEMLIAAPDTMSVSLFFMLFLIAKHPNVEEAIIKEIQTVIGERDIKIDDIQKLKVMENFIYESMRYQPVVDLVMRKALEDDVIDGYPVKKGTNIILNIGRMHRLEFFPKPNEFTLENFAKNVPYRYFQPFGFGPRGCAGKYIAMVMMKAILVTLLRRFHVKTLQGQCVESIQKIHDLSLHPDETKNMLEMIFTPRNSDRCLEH
Summary of the method: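 Enzyme was a microsomal pellet from human placenta: tissue homogenized in TES buffer (20 mM TES, 1 mM EDTA, 0.15 M KCl, 0.1 mM PMSF, pH 7.4), spun at 10,000 g for 25 min then 100,000 g for 75 min at 4 °C, resuspended with 0.25 M sucrose, stored at −80 °C. Androstenedione substrate with NADPH; estrone quantified by ELISA against a standard curve. Triplicates, mean IC50.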

MCF7 = assay: Cytotoxicity against human MCF7 cells after 48 hrs by MTT assay; type: cell-based; settings: MCF7, 48 h
Summary of the method: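 MCF-7 cells in DMEM with 10% FBS and 1% penicillin-streptomycin at 37 °C, 5% CO2. Seeded at 4,000 cells/well and left overnight, then exposed to a range of concentrations for 48 h. Medium replaced with fresh medium containing MTT (5 mg/ml) for 4 h, formazan dissolved in DMSO, absorbance read at 490 nm. IC50 computed from the curves.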

Structure (SMILES)	IC50 (Aromatase) [nM]	IC50 (MCF7) [µM]
Clc1ccc(-c2[nH]c3cc4c(cc3c2Cn2cncn2)OCO4)cc1	677	354
COc1ccc(-c2[nH]c3cc(Cl)ccc3c2Cn2ccnc2)cc1	277	> 1000
Fc1ccc(-c2[nH]c3cc(F)ccc3c2Cn2ccnc2)cc1	51.2	83.2
Fc1ccc2c(Cn3cncn3)c(-c3ccc(Cl)cc3)[nH]c2c1	217	> 1000
COc1ccc(-c2[nH]c3cc(F)ccc3c2Cn2ccnc2)cc1	36.1	> 1000
Clc1ccc(-c2[nH]c3cc4c(cc3c2Cn2ccnc2)OCO4)cc1	2640	> 1000
COc1ccc2c(Cn3ccnc3)c(-c3ccc(F)cc3)[nH]c2c1	109	> 1000
N#Cc1ccc(C(c2ccc(C#N)cc2)n2cncn2)cc1 [LETROZOLE]		4.73
COc1ccc(-c2[nH]c3cc(F)ccc3c2Cn2cncn2)cc1	14.1	325
Fc1ccc(-c2[nH]c3cc(Cl)ccc3c2Cn2ccnc2)cc1	32.3	41.5
Fc1ccc(-c2[nH]c3cc(F)ccc3c2Cn2cncn2)cc1	54.4	> 1000
COc1ccc(-c2[nH]c3cc(Cl)ccc3c2Cn2cncn2)cc1	196	14.4
Fc1ccc2c(Cn3ccnc3)c(-c3ccc(Cl)cc3)[nH]c2c1	82.9	45

More lines, main results first:

IC50 (Aromatase) [nM]	Structure (SMILES)	IC50 (MCF7) [µM]
1060	COc1ccc2c(Cn3ccnc3)c(-c3ccc(Cl)cc3)[nH]c2c1	> 1000
58.3	Fc1ccc(-c2[nH]c3cc4c(cc3c2Cn2cncn2)OCO4)cc1	334
211	Fc1ccc(-c2[nH]c3cc4c(cc3c2Cn2ccnc2)OCO4)cc1	> 1000
238	COc1ccc2c(Cn3cncn3)c(-c3ccc(F)cc3)[nH]c2c1	12.2
261	Clc1ccc(-c2[nH]c3cc(Cl)ccc3c2Cn2ccnc2)cc1	> 1000
7770	COc1ccc2c(Cn3cncn3)c(-c3ccc(Cl)cc3)[nH]c2c1	612
96.9	Fc1ccc(-c2[nH]c3cc(Cl)ccc3c2Cn2cncn2)cc1	625
208	Clc1ccc(-c2[nH]c3cc(Cl)ccc3c2Cn2cncn2)cc1	382
